ChEMBL document CHEMBL4680134, “Structural optimization of natural product nordihydroguaretic acid to discover novel analogues as AcrB inhibitors” (Eur J Med Chem, 2020)
Values after ≈ are worked out from the molar mass of the structure shown.

Legend:
[1] = target: T1, Multidrug efflux pump subunit AcrB (Escherichia coli (strain K12)) (UniProt P31224); experiment: Inhibition of AcrB in Escherichia coli BW25113 assessed as potentiation of chloramphenicol induced antibacterial activity by measuring fold change in chloramphenicol MIC at 256 ug/ml measured after 18 hrs by checkerboard titration method relative to chloramphenicol alone; conditions: dose 256.0 µg/ml
T1 sequence (whole entry): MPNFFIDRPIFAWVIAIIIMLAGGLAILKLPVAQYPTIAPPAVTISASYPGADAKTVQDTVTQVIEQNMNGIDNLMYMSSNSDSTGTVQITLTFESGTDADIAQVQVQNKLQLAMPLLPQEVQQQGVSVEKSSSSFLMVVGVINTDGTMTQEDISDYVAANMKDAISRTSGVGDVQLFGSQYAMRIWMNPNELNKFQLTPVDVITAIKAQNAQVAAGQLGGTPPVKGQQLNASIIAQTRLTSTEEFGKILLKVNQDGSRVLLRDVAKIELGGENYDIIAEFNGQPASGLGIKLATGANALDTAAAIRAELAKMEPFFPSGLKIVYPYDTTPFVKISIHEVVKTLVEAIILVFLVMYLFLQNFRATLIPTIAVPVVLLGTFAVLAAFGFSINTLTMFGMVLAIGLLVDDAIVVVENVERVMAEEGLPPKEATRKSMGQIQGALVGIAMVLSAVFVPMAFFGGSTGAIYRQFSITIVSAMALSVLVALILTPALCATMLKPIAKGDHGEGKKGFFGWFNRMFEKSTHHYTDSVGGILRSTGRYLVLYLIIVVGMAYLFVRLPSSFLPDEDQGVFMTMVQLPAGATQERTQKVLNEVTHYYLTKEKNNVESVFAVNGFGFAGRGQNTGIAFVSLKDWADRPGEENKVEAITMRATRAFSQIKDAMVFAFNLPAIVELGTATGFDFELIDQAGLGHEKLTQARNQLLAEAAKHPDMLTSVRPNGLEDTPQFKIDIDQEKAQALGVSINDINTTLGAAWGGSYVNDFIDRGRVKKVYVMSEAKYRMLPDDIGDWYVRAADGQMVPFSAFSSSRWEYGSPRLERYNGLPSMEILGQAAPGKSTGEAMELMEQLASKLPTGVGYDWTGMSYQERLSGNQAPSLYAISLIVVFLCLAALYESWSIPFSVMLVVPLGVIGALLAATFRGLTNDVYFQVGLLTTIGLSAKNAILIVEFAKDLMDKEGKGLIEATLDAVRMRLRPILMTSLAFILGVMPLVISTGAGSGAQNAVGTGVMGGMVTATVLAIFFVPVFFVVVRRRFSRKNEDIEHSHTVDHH

[2] = target: T1, Multidrug efflux pump subunit AcrB (Escherichia coli (strain K12)); experiment: Inhibition of AcrB in Escherichia coli BW25113 assessed as potentiation of tetraphenylphosphonium induced antibacterial activity by measuring fold change in tetraphenylphosphonium MIC at 256 ug/ml measured after 18 hrs by checkerboard titration method relative to tetraphenylphosphonium alone; conditions: dose 256.0 µg/ml
Cell membrane [3] = experiment: Induction of inner membrane permeabilization in CCCP treated wild type Escherichia coli BW25113 at 16 ug/ml measured after 10 mins by Di0C2(3) probe based fluorimetric method; conditions: escherichia coli bw25113, 10 min, dose 16 µg/ml
In short: (§1)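 Cells left untreated or exposed to compound at 8-256 µg/mL for 10 min, then DiOC2(3) added and fluorescence followed to plateau. Cells re-energized with 0.5% glucose; membrane potential build-up read as fluorescence rise to plateau, then dissipated with CCCP.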

[4] = target: T1, Multidrug efflux pump subunit AcrB (Escherichia coli (strain K12)); experiment: Inhibition of AcrB in Escherichia coli BW25113 assessed as potentiation of tetraphenylphosphonium induced antibacterial activity by measuring fold change in tetraphenylphosphonium MIC at 128 ug/ml measured after 18 hrs by checkerboard titration method relative to tetraphenylphosphonium alone; conditions: dose 128.0 µg/ml
[5] = Growth inhibition of Escherichia coli BW25113 expressing AcrB after 18 hrs by broth microdilution assay
In short: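 MIC determined by 96-well broth microdilution in E. coli BW25113 expressing AcrB ((+)AcrB) and an isogenic acrB-deleted strain ((-)AcrB). Used to set the compound concentrations for synergy testing that produce no direct antibacterial effect.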

Cell membrane [6] = experiment: Induction of inner membrane permeabilization in CCCP treated wild type Escherichia coli BW25113 measured after 10 mins by Di0C2(3) probe based fluorimetric method; conditions: escherichia coli bw25113, 10 min; in short: as §1

Q: With `Oc1ccc(CCCCc2cc(O)c(O)c(O)c2)cc1O` as the compound, how does the fold change (FC) [1] read?
A: 8

Q: For `Oc1ccc(CCCCCc2ccc(O)c(O)c2)cc1O`, which fold change (FC) [2] is on record?
A: 32

Q: Which Activity (Cell membrane [3]) does the source give for `Oc1ccc(CCCCc2cc3cccc4ccc5cccc2c5c43)cc1O` here?
A: Non-Toxic

Q: With `O=C(NCCc1ccc(O)c(O)c1)c1cc(O)c(O)c(O)c1` as the compound, how does the fold change (FC) [4] read?
A: 4

Q: Which results are given for `Cc1ccc(C(=O)NCCc2ccc(O)c(O)c2)cc1`?
A: MIC [5]: 64 µg/mL (≈ 236 µM); Activity (Cell membrane [6]): Toxic
